Legend:
[1] = Dissociation constant, pKa of the compound; assay type: physicochemical
Gallus gallus [2] = species: Gallus gallus; test: Effect on reduced chicken lysozyme folding activity assessed as maximal activity at 15 mM at pH 6; set-up: scale not given: the % may be the effect or the level left
How it was run: (§1)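 Denatured reduced lysozyme (DTE-reduced in 6 M GdnHCl, desalted) diluted 100-fold to 7 µM (0.1 mg/mL) into deoxygenated 0.1 M Bis–Tris pH 6.0, 1 mM EDTA, 0.5 M GdnHCl, 0.2 mM GSSG plus aromatic thiol, 25 °C. Aliquots assayed over time by lysis of M. lysodeikticus (450 nm light scattering, 2 min slope). Curves fit to y=A(1−e^−kt), A = maximal %activity; at least four assays on separate days, standard deviation.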

Gallus gallus [3] = species: Gallus gallus; test: Effect on reduced chicken lysozyme folding activity assessed as maximal activity at 20 mM at pH 7; set-up: scale not given: the % may be the effect or the level left
How it was run: (§2)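 Denatured reduced lysozyme diluted 100-fold to 7 µM into deoxygenated 0.1 M Bis–Tris propane pH 7.0, 1 mM EDTA, 0.5 M GdnHCl, 0.2 mM GSSG plus aromatic thiol, 25 °C. Timed aliquots assayed for lytic activity on M. lysodeikticus (decrease in 450 nm scattering over 2 min). Fit to y=A(1−e^−kt), A = maximal %activity; at least seven independent assays on separate days.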

Gallus gallus [4] = species: Gallus gallus; test: Effect on reduced chicken lysozyme folding activity assessed as maximal activity at 20 mM at pH 6; set-up: scale not given: the % may be the effect or the level left; how it was run: as §1
Gallus gallus [5] = species: Gallus gallus; test: Effect on reduced chicken lysozyme folding activity assessed as maximal activity at 8 mM at pH 6; set-up: scale not given: the % may be the effect or the level left; how it was run: as §1
Gallus gallus [6] = species: Gallus gallus; test: Effect on reduced chicken lysozyme folding activity assessed as maximal activity at 8 mM at pH 7; set-up: scale not given: the % may be the effect or the level left; how it was run: as §2
Gallus gallus [7] = species: Gallus gallus; test: Effect on reduced chicken lysozyme folding activity assessed as maximal activity at 15 mM at pH 7; set-up: scale not given: the % may be the effect or the level left; how it was run: as §2

Compound	Activity (Gallus gallus [2])	Activity (Gallus gallus [5])	Activity (Gallus gallus [6])	pKa [1]	Activity (Gallus gallus [3])	Activity (Gallus gallus [4])	Activity (Gallus gallus [7])
O=S(=O)(O)c1ccc(S)cc1	50%			5.7	62%		
C[N+](C)(C)Cc1ccc(S)cc1				5.5	72%	85%	
O=P(O)(O)Cc1ccc(S)cc1		67%		6.6			67%

The next lines start with results.

Activity (Gallus gallus [2])	Activity (Gallus gallus [5])	Activity (Gallus gallus [6])	Compound	pKa [1]	Activity (Gallus gallus [3])	Activity (Gallus gallus [4])	Activity (Gallus gallus [7])
	16%	45%	O=C(O)Cc1ccc(S)cc1				
	60%	70%	O=C(O)c1ccc(S)cc1	5.95			
